High-throughput results deposited in PubChem by NMMLSC.
A selection: hits, their analogues and other compounds. The true share with any hit is near 2.3%.
MEKK2mut PB1 HTS = signal of MEK5 binding to mutant human MEKK2 PB1 domain; bead flow cytometry, Alexa488-MEK5 binding to MEKK2 mutant; percent response, % at 10 µM; 290,000 compounds, 0.35% hits; in the data active = percent response above about 24%, passing the limit was not always enough
MEKK3 PB1 HTS = MEKK3-MEK5 PB1 interaction, increase or decrease; binding response (% of control), % at 10 µM; AID 1529; bead-based flow cytometry, Alexa488-MEK5 binding to MEKK3; actives lie on both sides; 0 = blocked by unlabeled MEK5, 100 = vehicle; 290,000 compounds, 1.4% hits; Q99759;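 active = binding response more than 3 SD above or below the average of its plate-row segment, actives on both sides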;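 note: Alexa488 bead fluorescence after subtracting the streptavidin-only scavenger bead signal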
MEKK2wt PB1 HTS = raises or lowers MEK5 binding to wildtype human MEKK2 PB1 domain; Q9Y2U5; binding response (% of control), % at 10 µM; AID 1531; bead flow cytometry, Alexa488-MEK5 binding to MEKK2 WT; actives lie on both sides; 290,000 compounds, 1.1% hits; in the data active = binding response below about 67% or above about 130%
ABCG2 inh = blocks JC-1 efflux by human ABCG2 transporter | IgMXP3 cells, flow cytometry | Q9UNQ0 | 190,000 compounds, 0.1% hits | inhibition, % at 6.6 µM;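 active = inhibition above 80%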
Target sequence (Q9UNQ0 whole entry, looked up): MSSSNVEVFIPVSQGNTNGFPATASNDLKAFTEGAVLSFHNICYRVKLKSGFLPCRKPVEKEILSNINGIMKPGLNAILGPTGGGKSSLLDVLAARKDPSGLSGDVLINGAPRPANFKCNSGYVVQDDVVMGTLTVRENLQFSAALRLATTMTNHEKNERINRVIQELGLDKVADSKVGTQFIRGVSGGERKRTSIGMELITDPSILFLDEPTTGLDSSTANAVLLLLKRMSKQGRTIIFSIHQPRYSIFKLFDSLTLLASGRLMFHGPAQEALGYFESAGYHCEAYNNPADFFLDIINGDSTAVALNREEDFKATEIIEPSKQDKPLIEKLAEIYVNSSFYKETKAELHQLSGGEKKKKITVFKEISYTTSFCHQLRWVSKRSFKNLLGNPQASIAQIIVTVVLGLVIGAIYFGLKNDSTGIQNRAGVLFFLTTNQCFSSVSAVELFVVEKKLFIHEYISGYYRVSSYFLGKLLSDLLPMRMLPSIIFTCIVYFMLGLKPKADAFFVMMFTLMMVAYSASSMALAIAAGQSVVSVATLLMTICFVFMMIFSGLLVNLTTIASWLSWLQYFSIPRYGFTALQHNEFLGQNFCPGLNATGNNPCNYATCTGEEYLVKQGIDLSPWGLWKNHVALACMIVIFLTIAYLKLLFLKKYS
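test system = two drug-resistant human cell lines, ABCG2 and ABCB1 | amount = 3 million cells/mL final, two lines in 1:1 ratio | reagent = JC-1 transporter substrate | doses = one concentration, 6.6 µM final | incubation = 10 min at 25 °C | signal = flow cytometric JC-1 green MFI at 530 nm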
ABCB1 block = human ABCB1 inhibition, ABCG2 as counter-screen; P08183; CCRF-Adr cells, JC-1 efflux, flow cytometry; inhibition, % at 6.6 µM; 190,000 compounds, 0.067% hits; in the data active = inhibition above about 40%;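 note: higher value means more JC-1 retained so stronger ABCB1 efflux block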
MEKK2wt confirm = raises or lowers MEK5 binding to wildtype human MEKK2, retest; shares compounds with MEKK3 PB1 HTS; bead flow cytometry, Alexa488-MEK5 binding to MEKK2 WT; actives lie on both sides; binding response (% of control), % at 10 µM; 5,900 compounds, 2.4% hits; AID 1892; in the data active = binding response below about 16% or above about 210%; inactive = in between
MEKK2mut confirm = signal of MEK5 binding to mutant human MEKK2, retest; shares compounds with MEKK3 PB1 HTS; bead flow cytometry, Alexa488-MEK5 binding to MEKK2 mutant; percent response, % at 10 µM; 5,900 compounds, 2% hits; in the data active = percent response mostly above about 71%, no sharp cut-off; inactive = mostly below about 38%;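 note: higher means compound restores mutant binding toward wildtype level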
MEKK3 confirm = MEKK3-MEK5 PB1 inhibition, single concentration confirmation. shares compounds with MEKK3 PB1 HTS. bead flow cytometry, Alexa488-MEK5 binding to MEKK3; hits give low values. binding response (% of control), % at 10 µM. 5,900 compounds, 1.8% hits;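 active = binding response below 72% of control, or above a set upper limit, though filed actives all read lower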;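 note: lower values mean stronger disruption of MEK5 binding to MEKK3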
Hits are given with their value; 0 = inactive; - = no result shown; [ ] = another dose, or the depositor's remark.

SMILES | MEKK2mut PB1 HTS | MEKK3 PB1 HTS | MEKK2wt PB1 HTS | ABCG2 inh | ABCB1 block | MEKK2wt confirm | MEKK2mut confirm | MEKK3 confirm
O=C(Nc1ccc(Br)c(C(F)(F)F)c1)c1ccc(C(F)(F)F)cc1 | 0 | 0 | 139 | - | - | 0 | 0 | 0
CCOC(=O)c1sc(NC(=O)c2ccc(S(=O)(=O)N3CCCCCC3)cc2)nc1-c1ccccc1 | 0 | 0 | 0 | 0 | 0 | - | - | -
CCNS(=O)(=O)c1ccc(CCC(=O)N2CCC(C)CC2)cc1 | 0 | 0 | 0 | - | - | - | - | -
Cc1cc(C)cc(NC(=O)CCN2CCOCC2)c1 | 0 | 0 | 0 | - | - | - | - | -
Cc1nn2c3ccccc3n(C)c2nc1=O | 0 | 0 | 0 | 0 | 0 | - | - | -
S=C(Nc1ccc(Br)cc1)N1CCCC1 | 0 | 131 | 0 | 0 | 0 | 0 | 0 | 0
COCc1c(C#N)c(NCCc2ccccc2)nc(C)c1[N+](=O)[O-] | 0 | 128.0 | 0 | 0 | 0 | -1.0[inhibitor] | 0 | 0.0
COCCCN1C(=O)C(=O)/C(=C(/O)c2ccc(OC)cc2)C12C(=O)N(C)c1ccccc12 (configuration not stated) | 0 | 1.0[inhibitor] | -3.0[inhibitor] | 0 | 0 | 0 | 0 | 0
O=c1cc(N2CCCC2)c2ccccc2o1 | 0 | 1.0[inhibitor] | - | 0 | 0 | 0 | 0 | 0
CCN(CC)c1ccc(/C=N/Nc2nc3ccccc3[nH]2)c(O)c1 | 31 | 0 | 0 | 0 | 0 | 0 | 0 | 0
CCc1ccc2nc(N(CCCN(C)C)C(=O)c3ccc(S(=O)(=O)N4CCCc5ccccc54)cc3)sc2c1 | 32 | 0 | 188 | - | - | 0 | 0 | 0
CCOC(=O)N1CCC(N2C(=O)c3ccc(C(=O)Nc4ccc(OC)c(OC)c4)cc3C2=O)CC1 | 0 | 0 | 0 | - | - | - | - | -
O=C(COc1ccc2c3c(c(=O)oc2c1)CCCC3)NCCCN1CCOCC1 | 0 | 0 | 0 | - | - | - | - | -
CCC1=NC(c2ccc(OC)cc2)N(O)C1(C)C (configuration not stated) | 0 | 80[inhibitor] | 0 | 0 | 0 | 0 | 0 | 0
Cc1ccc2c(c1)c1c3n2CCN(CC(N)=O)C3CCC1 (configuration not stated) | 0 | 0 | 0 | - | - | - | - | -
Cc1ccccc1N1CCN(CCCN2C(=O)CC(=C(c3ccccc3)c3ccccc3)C2=O)CC1 | 0 | 0 | 0 | 0 | 0 | - | - | -
Cc1cccc2c1NC(=O)C21OCC(CO)([N+](=O)[O-])CO1 (configuration not stated) | 0 | 0 | 0 | - | - | - | - | -
CCN1CCN(c2ccc(S(=O)(=O)N3CCCCC3)cc2NC(=O)/C=C/c2cc(OC)ccc2OC)CC1 | 25 | 0 | 174 | - | - | 0 | 0 | 0
Cc1cc(F)ccc1NC(=O)c1cc(S(=O)(=O)N2CCc3ccccc32)cn1C | 0 | 0 | 0 | - | - | - | - | -
O=C(NCCCN1CCN(CCCNC(=O)c2cc([N+](=O)[O-])ccc2Cl)CC1)c1cc([N+](=O)[O-])ccc1Cl | 0 | 0 | 206 | 0 | 0 | 0 | 79 | 0
Cc1cc(C)cc(-c2nnc(SCC(=O)c3ccc4c(c3)OCCO4)o2)c1 | 0 | 0 | 0 | 0 | 0 | - | - | -
CC(C)Cn1cnc2c(c(-c3ccccc3)c(-c3ccccc3)n2Cc2ccco2)c1=N | 0 | 0 | 134 | 0 | 0 | 0 | 0 | 0
Cc1ccc(/C=N/NC(=O)CNC(=O)COc2ccccc2)cc1 | 0 | 0 | 0 | 0 | 0 | - | - | -
CCOc1ccc(NC(=O)C2Cc3ccccc3CN2S(=O)(=O)CC)cc1 (configuration not stated) | 0 | 0 | 0 | 0 | 0 | - | - | -
O=C(c1ccc(Cl)nc1)N1CCc2ccccc2C1 | 0 | 14[inhibitor] | 21[inhibitor] | 0 | 0 | 0 | 0 | 0
SMILES | MEKK2mut PB1 HTS | MEKK3 PB1 HTS | MEKK2wt PB1 HTS | ABCG2 inh | ABCB1 block | MEKK2wt confirm | MEKK2mut confirm | MEKK3 confirm
COc1ccc(N(CC(=O)N/N=C/c2ccc(N(C)C)cc2)S(=O)(=O)c2ccccc2)cc1 | 0 | 0 | 0 | - | - | - | - | -
O=C(c1ccc(COc2ccc3c(c2)CCC3)o1)N1CCN(c2ccccc2)CC1 | 0 | 0 | 0 | - | - | - | - | -
CN(C)CCCN(C(=O)c1ccc(S(=O)(=O)N2CCCCCC2)cc1)c1nc2ccc(F)cc2s1 | 0 | 0 | 158 | - | - | 0 | 0 | 0
CCN(CC)c1ccc(C=Nc2ccccc2C)c(O)c1 | 0 | 140 | 0 | 0 | 0 | 0 | 0 | 0
Cc1onc(-c2ccccc2Cl)c1C(=O)O/N=C(\N)c1ccccc1 | 0 | 0 | 0 | - | - | - | - | -
Cc1nc(Nc2nc(CSc3ccc(Cl)cc3)cc(=O)[nH]2)nc2ccccc12 | 0 | 132 | 0 | 0 | 0 | 0 | 0 | 0
COCCNC(=O)C(OC(=O)c1ccco1)c1ccccc1Cl (configuration not stated) | 0 | 0 | 0 | - | - | - | - | -
COc1ccc(NC(=O)CCC(=O)N2CCOCC2)c([N+](=O)[O-])c1 | 0 | 0 | 0 | - | - | - | - | -
O=C(CSc1nnc(COc2ccccc2)o1)NCCc1ccccc1 | 0 | 0 | 0 | 0 | 0 | - | - | -
Cc1cccc(OCc2nnc(SCC(=O)NCCc3ccccc3)o2)c1 | 0 | 0 | -7.0[inhibitor] | 0 | 0 | 0 | 0 | 0
Cc1ccc(Cn2nnc3c(=O)n(CC(=O)N4CCCc5ccccc54)cnc32)cc1 | 0 | 0 | 0 | 0 | 0 | - | - | -
COc1ccc(N2CC(C(=O)N[C@@H](C)C(=O)NCCc3ccccc3)CC2=O)cc1 (some centres not stated) | 0 | 0 | 0 | - | - | - | - | -
COc1ccccc1CN1CCC(n2nccc2NC(=O)CCCc2ccccc2)CC1 | 0 | 0 | 142 | - | - | 0 | 0 | 0
CCCCCCNC(=O)c1cn(CC)c2cc(N3CCN(C)CC3)c(F)cc2c1=O | 0 | 0 | 0 | - | - | - | - | -
O=C(Nc1ccc(Oc2ncnc3cc(Cl)ccc23)nc1)c1cccs1 | 0 | 0 | 0 | - | - | - | - | -
CC(Sc1ccc(Cl)cc1)C(=O)NNC(=O)c1csc(N2CCOCC2)n1 (configuration not stated) | 0 | 0 | 0 | - | - | - | - | -
COc1ccc(OC)c(/C(O)=C/C(=O)C(=O)Nc2cc(C)cc(C)c2)c1 | 0 | 126 | 0 | 0 | 0 | 0 | 0 | 0
O=C(CSc1nc2ccccc2s1)Nc1cc(S(=O)(=O)N2CCOCC2)ccc1Cl | 0 | 129 | 0 | 0 | 0 | 0 | 0 | 0
CN(C)CCN(C(=O)c1cccc2ccccc12)c1nc2cc3c(cc2s1)OCO3 | 0 | 0 | 137 | - | - | 0 | 0 | 0
CCc1c(C)nc2ncnn2c1N1CCC(C(=O)NCc2cccs2)CC1 | 0 | 3.0[inhibitor] | 6.0[inhibitor] | 0 | 0 | 0 | 0 | 0
CCc1nc(NCCO)c(C#N)c2c1CSC(C)(C)C2 | 0 | 50[inhibitor] | 0 | - | - | 0 | 0 | 0
Cc1ccc(C)c(N2CCN(c3cnn(-c4nc5ccccc5s4)c(=O)c3Cl)CC2)c1 | 0 | 143 | 0 | 0 | 0 | 0 | 0 | 0
Cc1cc(=O)n2nc(N3CCCC(C(=O)NC4CCCCC4C)C3)sc2n1 (configuration not stated) | 0 | 0 | 0 | - | - | - | - | -
Cc1nc(P(=O)(c2ccccc2)c2ccccc2)c(N2CCOCC2)o1 | 0 | 131.0 | 0 | 0 | 0 | 0 | 0 | 0
O=C(O)C1=C[C@H](c2csc3ccccc23)C[C@H](OCc2ccc(CO)cc2)O1 | 0 | 66[inhibitor] | 0 | 0 | 0 | 0 | 0 | 0
